The values that follow come from ChEMBL document CHEMBL3045240 (J Med Chem, 1987).

Data set [1] deals with Musca domestica. Description: Toxicity against SCR-susceptible Musca domestica (house fly) assessed as immobility compound administered by intrathoracic injection measured 4 hr post compound treatment. The data set is classed as functional. In outline: (§1)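 Houseflies without piperonyl butoxide pretreatment received ryanoid by intrathoracic injection in 50% aqueous ethanol. Knockdown (immobility) was scored 4 h after treatment, and KD50 came from log dose–probit plots. Two independent experiments were run, each with 10 flies per dose and 1.5–2-fold dose spacing.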

Data set [2] has as its system Musca domestica. Put plainly: Ratio of compound KD50 to ryanodine KD50 for SCR-susceptible Musca domestica (house fly) assessed as immobility compound administered by intrathoracic injection measured 4 hr post compound treatment. In kind it is ADME, organism-based. Conditions: in vivo, other; call rule not given here. The method, boiled down:
as §1

The subject of another data set is Mus musculus. Description: Ratio of compound LC50 to ryanodine LC50 for ip dosed Mus musculus Swiss-Webster (mouse) assessed as mortality measured after 24 hr. In kind it is ADME, organism-based. The note with it: in vivo.
Data set [3] relates to Musca domestica. Description: Ratio of compound KD50 to ryanodine KD50 for SCR-susceptible Musca domestica (house fly) assessed as immobility compound administered by intrathoracic injection 2 hr after piperonyl butoxide treatment measured 4 hr post compound treatment. The data set is classed as functional. The method, boiled down: (§2)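 Houseflies first received 7.5 μg piperonyl butoxide in 0.5 μL acetone topically on the abdomen. After 2 h they were given the test compound by intrathoracic injection in 1 μL of 50% aqueous ethanol. Flies immobilised at 4 h were scored, and KD50 came from log dose–probit plots. Two independent experiments were run, each with 10 flies per dose and 1.5–2-fold dose spacing.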

Data set [4] concerns the target T1, Ryanodine receptor 1 (Oryctolagus cuniculus, UniProt P11716). Put plainly: Ratio of compound IC50 to ryanodine IC50 for Ca2+-ryanodine receptor in Oryctolagus cuniculus (rabbit) skeletal muscle sarcoplasmic reticulum after 80 min by competitive inhibition assay. The data set is classed as ADME. The method, boiled down: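 Rabbit fast skeletal muscle heavy SR (terminal cisternae) receptor, solubilised with 1 M NaCl, 1 mg CHAPS/mg protein and 40 mM Tris/maleate pH 7.1. […] Incubation was 80 min at 37°C, then GF/C filtration. IC50 came from Hill regression.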

Data set [5] has as its system Musca domestica. Put plainly: Toxicity against SCR-susceptible Musca domestica (house fly) assessed as immobility compound administered by intrathoracic injection 2 hr after piperonyl butoxide treatment measured 4 hr post compound treatment. The data set is classed as functional. In outline:
as §2

Data set [6] in a line: Toxicity in ip dosed Mus musculus Swiss-Webster (mouse) assessed as mortality measured after 24 hr. In kind it is organism-based. Conditions: in vivo.
Data set [7] concerns the target T1, Ryanodine receptor 1.
Data set [8] has as its system Musca domestica. Description: Drug metabolism in SCR-susceptible Musca domestica (house fly) assessed as unidentified metabolite intermediate Rf in exctreta at 160 ug/g after 1 hr by TLC method. The data set is classed as ADME, organism-based. Conditions: in vivo. In outline: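 Excreta were extracted with MeOH, then run on TLC on 0.20-mm silica gel in 15% MeOH/CHCl3. Metabolites were detected by liquid scintillation counting.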

The test system of data set [9] is Musca domestica. Description: Drug metabolism in SCR-susceptible Musca domestica (house fly) assessed as unidentified metabolite intermediate Rf in exctreta at 160 ug/g after 4 hr by TLC method. The note with it: in vivo. The data set is classed as ADME, organism-based.

A value given as a limit tells only on which side of the number the result lay.

T1 sequence (P11716 whole entry): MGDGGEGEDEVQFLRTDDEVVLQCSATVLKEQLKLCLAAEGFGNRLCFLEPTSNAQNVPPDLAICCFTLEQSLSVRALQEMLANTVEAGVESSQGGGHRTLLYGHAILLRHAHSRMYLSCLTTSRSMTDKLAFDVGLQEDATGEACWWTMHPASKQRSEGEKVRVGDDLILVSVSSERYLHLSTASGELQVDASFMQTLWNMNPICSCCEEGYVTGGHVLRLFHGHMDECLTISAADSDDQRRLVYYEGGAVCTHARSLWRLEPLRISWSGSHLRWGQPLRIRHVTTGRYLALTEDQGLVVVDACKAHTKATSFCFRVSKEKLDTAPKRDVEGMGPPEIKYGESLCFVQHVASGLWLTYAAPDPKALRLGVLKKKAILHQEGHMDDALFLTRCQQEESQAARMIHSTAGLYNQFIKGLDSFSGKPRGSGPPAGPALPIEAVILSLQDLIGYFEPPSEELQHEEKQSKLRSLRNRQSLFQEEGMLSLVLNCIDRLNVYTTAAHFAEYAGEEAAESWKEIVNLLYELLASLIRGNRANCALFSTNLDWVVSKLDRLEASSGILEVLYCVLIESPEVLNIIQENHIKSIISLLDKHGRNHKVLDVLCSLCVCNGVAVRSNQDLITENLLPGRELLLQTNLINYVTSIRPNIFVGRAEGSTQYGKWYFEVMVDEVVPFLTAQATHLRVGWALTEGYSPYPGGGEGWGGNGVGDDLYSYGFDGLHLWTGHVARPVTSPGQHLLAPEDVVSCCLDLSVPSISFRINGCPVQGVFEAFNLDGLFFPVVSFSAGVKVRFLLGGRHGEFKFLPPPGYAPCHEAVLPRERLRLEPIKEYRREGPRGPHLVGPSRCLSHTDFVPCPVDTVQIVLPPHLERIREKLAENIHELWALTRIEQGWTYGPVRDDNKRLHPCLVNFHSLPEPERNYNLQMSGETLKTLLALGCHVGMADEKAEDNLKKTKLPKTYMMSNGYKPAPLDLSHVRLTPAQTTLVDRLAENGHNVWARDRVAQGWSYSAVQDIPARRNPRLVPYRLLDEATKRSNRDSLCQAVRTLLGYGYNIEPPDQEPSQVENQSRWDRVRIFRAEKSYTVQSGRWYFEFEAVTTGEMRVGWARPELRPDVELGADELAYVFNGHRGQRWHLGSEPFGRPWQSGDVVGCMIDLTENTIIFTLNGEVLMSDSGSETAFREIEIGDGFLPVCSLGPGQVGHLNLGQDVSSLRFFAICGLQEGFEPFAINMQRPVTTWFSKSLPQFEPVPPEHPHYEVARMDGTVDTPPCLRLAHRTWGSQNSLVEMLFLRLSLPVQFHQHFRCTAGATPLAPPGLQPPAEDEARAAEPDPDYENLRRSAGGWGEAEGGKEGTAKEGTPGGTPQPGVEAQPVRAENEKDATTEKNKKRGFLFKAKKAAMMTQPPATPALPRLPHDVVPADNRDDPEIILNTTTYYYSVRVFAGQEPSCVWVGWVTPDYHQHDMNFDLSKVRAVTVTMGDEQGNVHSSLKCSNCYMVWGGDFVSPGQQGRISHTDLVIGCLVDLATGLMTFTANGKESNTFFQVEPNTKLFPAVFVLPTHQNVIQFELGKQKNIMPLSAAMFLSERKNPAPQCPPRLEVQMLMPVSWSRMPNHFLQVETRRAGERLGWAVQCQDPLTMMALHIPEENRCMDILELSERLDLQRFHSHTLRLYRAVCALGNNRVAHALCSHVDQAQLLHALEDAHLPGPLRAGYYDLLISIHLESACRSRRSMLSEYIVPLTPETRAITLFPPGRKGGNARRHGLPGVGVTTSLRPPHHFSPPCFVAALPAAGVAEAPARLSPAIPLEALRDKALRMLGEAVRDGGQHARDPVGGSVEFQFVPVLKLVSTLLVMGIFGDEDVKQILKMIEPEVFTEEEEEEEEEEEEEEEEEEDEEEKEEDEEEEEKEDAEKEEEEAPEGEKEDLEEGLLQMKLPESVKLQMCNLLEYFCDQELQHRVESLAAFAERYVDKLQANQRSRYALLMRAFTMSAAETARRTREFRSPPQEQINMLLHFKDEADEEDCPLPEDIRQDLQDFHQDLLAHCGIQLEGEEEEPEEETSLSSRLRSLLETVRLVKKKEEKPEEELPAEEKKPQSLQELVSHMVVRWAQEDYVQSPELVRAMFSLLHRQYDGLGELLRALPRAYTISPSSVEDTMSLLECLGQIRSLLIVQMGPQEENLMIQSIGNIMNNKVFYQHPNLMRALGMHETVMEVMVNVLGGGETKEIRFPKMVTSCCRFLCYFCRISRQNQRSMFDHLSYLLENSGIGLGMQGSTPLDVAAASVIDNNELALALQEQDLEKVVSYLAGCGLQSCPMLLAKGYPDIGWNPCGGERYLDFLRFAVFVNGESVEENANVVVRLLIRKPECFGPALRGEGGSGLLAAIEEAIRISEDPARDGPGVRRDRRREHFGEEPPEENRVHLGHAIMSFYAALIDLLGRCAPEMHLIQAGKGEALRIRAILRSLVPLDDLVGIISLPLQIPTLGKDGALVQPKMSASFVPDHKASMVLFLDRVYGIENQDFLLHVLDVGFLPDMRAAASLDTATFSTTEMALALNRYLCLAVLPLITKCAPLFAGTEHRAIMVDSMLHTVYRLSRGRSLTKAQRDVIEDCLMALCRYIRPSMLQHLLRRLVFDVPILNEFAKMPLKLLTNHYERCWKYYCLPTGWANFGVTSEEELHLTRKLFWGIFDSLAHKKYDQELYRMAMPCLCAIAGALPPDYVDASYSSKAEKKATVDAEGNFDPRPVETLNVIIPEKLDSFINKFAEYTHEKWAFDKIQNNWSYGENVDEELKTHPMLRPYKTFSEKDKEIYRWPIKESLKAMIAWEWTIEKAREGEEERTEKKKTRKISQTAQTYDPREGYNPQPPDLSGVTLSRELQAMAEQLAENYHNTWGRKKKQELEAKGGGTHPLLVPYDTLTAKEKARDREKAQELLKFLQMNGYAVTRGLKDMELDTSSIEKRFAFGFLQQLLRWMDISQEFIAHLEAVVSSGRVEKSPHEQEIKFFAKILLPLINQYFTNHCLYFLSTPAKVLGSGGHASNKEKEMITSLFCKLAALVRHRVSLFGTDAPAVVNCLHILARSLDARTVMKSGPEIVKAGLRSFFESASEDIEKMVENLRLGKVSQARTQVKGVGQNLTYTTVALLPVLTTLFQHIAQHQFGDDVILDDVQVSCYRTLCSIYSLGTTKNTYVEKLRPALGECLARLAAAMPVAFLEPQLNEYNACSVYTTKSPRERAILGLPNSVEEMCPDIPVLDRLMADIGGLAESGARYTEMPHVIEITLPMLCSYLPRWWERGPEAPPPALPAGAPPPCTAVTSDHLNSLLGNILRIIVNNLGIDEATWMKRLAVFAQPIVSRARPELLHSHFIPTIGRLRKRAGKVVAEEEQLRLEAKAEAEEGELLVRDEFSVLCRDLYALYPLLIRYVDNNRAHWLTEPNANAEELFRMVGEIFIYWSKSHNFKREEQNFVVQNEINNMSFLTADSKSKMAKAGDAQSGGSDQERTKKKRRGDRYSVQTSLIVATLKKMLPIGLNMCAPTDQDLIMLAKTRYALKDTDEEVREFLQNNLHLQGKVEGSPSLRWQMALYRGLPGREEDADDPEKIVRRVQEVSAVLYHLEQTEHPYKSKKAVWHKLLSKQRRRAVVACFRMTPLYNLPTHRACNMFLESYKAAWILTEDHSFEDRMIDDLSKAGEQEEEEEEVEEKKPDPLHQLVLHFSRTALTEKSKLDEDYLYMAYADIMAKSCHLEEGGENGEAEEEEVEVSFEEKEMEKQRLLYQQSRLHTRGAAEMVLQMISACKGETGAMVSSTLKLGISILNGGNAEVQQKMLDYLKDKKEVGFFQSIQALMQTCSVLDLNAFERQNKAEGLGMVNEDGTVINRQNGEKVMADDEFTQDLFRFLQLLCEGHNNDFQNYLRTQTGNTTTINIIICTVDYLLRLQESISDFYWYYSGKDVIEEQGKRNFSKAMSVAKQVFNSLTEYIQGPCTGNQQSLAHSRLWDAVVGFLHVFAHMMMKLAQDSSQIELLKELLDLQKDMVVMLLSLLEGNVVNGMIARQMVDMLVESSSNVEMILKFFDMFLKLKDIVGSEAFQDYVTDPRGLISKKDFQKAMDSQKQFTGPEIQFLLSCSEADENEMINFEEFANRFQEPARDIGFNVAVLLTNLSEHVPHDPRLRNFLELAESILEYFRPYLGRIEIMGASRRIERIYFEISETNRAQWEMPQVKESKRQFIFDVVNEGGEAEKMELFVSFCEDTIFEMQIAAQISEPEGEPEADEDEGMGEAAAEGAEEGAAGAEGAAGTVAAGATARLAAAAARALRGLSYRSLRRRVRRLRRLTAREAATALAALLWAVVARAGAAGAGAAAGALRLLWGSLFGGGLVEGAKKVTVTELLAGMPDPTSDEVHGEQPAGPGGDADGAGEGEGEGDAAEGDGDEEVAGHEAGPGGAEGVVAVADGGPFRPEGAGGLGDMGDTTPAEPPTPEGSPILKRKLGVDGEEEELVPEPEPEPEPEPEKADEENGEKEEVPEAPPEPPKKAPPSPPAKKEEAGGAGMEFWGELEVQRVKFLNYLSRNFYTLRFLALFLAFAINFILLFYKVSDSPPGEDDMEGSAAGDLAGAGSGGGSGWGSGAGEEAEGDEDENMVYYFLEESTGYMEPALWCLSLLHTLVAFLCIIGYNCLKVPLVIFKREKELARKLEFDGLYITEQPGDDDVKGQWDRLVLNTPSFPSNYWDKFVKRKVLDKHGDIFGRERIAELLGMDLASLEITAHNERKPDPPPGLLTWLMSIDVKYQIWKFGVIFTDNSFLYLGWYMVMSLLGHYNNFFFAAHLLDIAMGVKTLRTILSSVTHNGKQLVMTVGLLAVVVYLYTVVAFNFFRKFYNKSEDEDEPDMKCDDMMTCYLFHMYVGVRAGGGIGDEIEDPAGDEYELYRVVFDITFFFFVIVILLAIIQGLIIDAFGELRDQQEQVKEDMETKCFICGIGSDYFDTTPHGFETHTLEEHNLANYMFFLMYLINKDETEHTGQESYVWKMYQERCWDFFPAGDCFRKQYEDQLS

The LD50 is the dose expected to kill half of the subjects tested. Broadly, the IC50 is the concentration that gives 50% inhibition. A low value points to higher potency. As for `CC(C)[C@@]1(O)[C@@H](O)[C@@]2(O)[C@@]3(C)C[C@]4(O)O[C@@]5([C@H](O)[C@@H](C)CC[C@]35O)[C@@]2(O)[C@]14C` [RYANODOL], the KD50 with Musca domestica [1] is 1.1 µg/g; with Musca domestica [5], 0.34 µg/g. Besides, the Ratio in the data set on Musca domestica [2] is 0.8; with Mus musculus it was > 200; with Musca domestica [3], 3.6. Further, the “Ratio IC50” value on Ryanodine receptor 1 [4] worked out at 3500. Besides, the LD50 at 24 h in data set [6] was > 20 mg/kg. 35000 nM corresponded to half-maximal inhibition at Ryanodine receptor 1 [7] (IC50).
`CO[C@@]12C[C@@]3(C)[C@@]4(O)CC[C@H](C)[C@@H](O)[C@]4(O1)[C@]1(O)[C@@]3(O)[C@H](OC(=O)c3cccn3C)[C@](O)(C(C)C)[C@]21C`: the KD50 in the data set on Musca domestica [5] was >20 µg/g. For the same molecule, the 50% lethal dose (LD50) at 24 h in data set [6] was determined as 17 mg/kg. The same molecule had an IC50 against Ryanodine receptor 1 [7] of 280 nM.
For `CO[C@@H]1[C@@H](C)CC[C@]2(O)[C@]3(C)C[C@]4(OC)O[C@]12[C@]1(O)[C@@]3(OC)[C@H](OC(=O)c2cccn2C)[C@](O)(C(C)C)[C@]41C` the same measures were >20 µg/g, > 20 mg/kg and > 10000 nM.
For `C=C1CC[C@]2(O)[C@]3(C)C[C@]4(O)O[C@@]2([C@@H]1O)[C@]1(O)[C@@]3(O)[C@H](O)[C@](O)(C(C)C)[C@@]14C` [DIDEHYDRORYANODOL] the same measures were 0.36 µg/g, > 20 mg/kg and 10000 nM.
On the same counts, the results for `C=C1CC[C@]2(O)[C@]3(C)C[C@]4(O)O[C@@]2([C@@H]1O)[C@]1(O)[C@@]3(O)[C@H](OC(=O)c2ccc[nH]2)[C@](O)(C(C)C)[C@@]14C` [DEHYDRORYANODINE] are 0.03 µg/g, 0.1 mg/kg and 13 nM.
Turning to `CC(C)[C@@]1(O)[C@@H](OC(=O)c2ccc[nH]2)[C@@]2(O)[C@@]3(C)C[C@]4(O)O[C@@]5([C@H](O)C6(CC[C@]35O)CO6)[C@@]2(O)[C@]14C` (stereo not given in full) [9,21-EPOXYRYANODINE], the KD50 in the data set on Musca domestica [5] was 0.3 µg/g. Also, in data set [6], the LD50 at 24 h stood at 1.5 mg/kg. Moreover, on Ryanodine receptor 1 [7], the concentration for half-maximal inhibition (IC50) turned out to be 140 nM.
Turning to `CC1=C(C(C)C)[C@@H](OC(=O)c2ccc[nH]2)[C@@]2(O)[C@@]3(C)CC(=O)O[C@@]4([C@H](O)[C@@H](C)CC[C@]34O)[C@@]12O` [ANHYDRORYANODINE], the LD50 at 24 h in data set [6] was > 20 mg/kg. For the same molecule, at Ryanodine receptor 1 [7], the half-maximal inhibitory concentration (IC50) was > 10000 nM.
Regarding `CC(C)[C@@]1(O)[C@@H](OC(=O)c2ccc[nH]2)[C@@]2(O)[C@@]3(C)C[C@]4(O)O[C@@]5([C@H](O)[C@@H](C)CC[C@]35O)[C@@]2(O)[C@@]14C` [RYANODINE], the LD50 at 24 h in data set [6] was found to be 0.1 mg/kg.
Consider `CC(C)[C@@]1(O)[C@@H](OC(=O)c2ccc[nH]2)[C@@]2(O)[C@@]3(C)C[C@]4(O)O[C@@]5([C@H](O)[C@](O)(CO)CC[C@]35O)[C@@]2(O)[C@]14C` [9,21-DIHYDROXYRYANODINE], for which, in the data set on Musca domestica [5], the KD50 came to 10 µg/g. Besides, inhibition against Ryanodine receptor 1 [7] was half-maximal at 4900 nM (IC50).
On the same counts, the results for `CO[C@@]12C[C@@]3(C)[C@@]4(OC)CC[C@H](C)[C@@H](O)[C@]4(O1)[C@]1(O)[C@@]3(O)[C@H](OC(=O)c3cccn3C)[C@](O)(C(C)C)[C@]21C` are 12 µg/g and 1300 nM.
As for `CC(C)[C@@]1(O)[C@@H](OC(=O)c2[nH]c(Br)c(Br)c2Br)[C@@]2(O)[C@@]3(C)C[C@]4(O)O[C@@]5([C@H](O)[C@@H](C)CC[C@]35O)[C@@]2(O)[C@]14C` [24,25,26-TRIBROMORYANODINE], the 50% lethal dose (LD50) at 24 h in data set [6] was > 20 mg/kg. The half-inhibitory concentration (IC50) against Ryanodine receptor 1 [7] is > 10000 nM.
On the same counts, the results for `CC1=CC[C@]2(O)[C@]3(C)C[C@]4(O)O[C@@]2(C1=O)[C@]1(O)[C@@]3(O)[C@H](OC(=O)c2ccc[nH]2)[C@](O)(C(C)C)[C@@]14C` are > 5 mg/kg and 7300 nM.
As for `CC(CO)[C@@]1(O)[C@@H](OC(=O)c2ccc[nH]2)[C@@]2(O)[C@@]3(C)C[C@]4(O)O[C@@]5([C@H](O)[C@@H](C)CC[C@]35O)[C@@]2(O)[C@]14C` (stereo not given in full) [18-HYDROXYRYANODINE], the LD50 at 24 h in data set [6] is 0.9 mg/kg. At Ryanodine receptor 1 [7], this molecule registered a half-inhibitory concentration (IC50) of 88 nM.
Consider `CC(C)[C@@]1(O)[C@@H](OC(=O)c2cccn2Cc2ccccc2)[C@@]2(O)[C@@]3(C)C[C@]4(O)O[C@@]5([C@H](O)[C@@H](C)CC[C@]35O)[C@@]2(O)[C@]14C` [N-BENZYLRYANODINE], for which the 50% lethal dose (LD50) at 24 h in data set [6] turned out to be 6.3 mg/kg. On Ryanodine receptor 1 [7], the IC50 was found to be 310 nM.
Take `CC(C)[C@@]1(O)[C@@H](OC(=O)c2ccc[nH]2)[C@@]2(O)[C@@]3(C)C[C@]4(O)O[C@@]5(C(=O)[C@@H](C)CC[C@]35O)[C@@]2(O)[C@]14C` [10-KETORYANODINE]: the KD50 in the data set on Musca domestica [5] was >20 µg/g. The 50% lethal dose (LD50) at 24 h in data set [6] was found to be 0.55 mg/kg. Further, on Ryanodine receptor 1 [7], the midpoint of inhibition, the IC50, lay at 100 nM.
With `CC(C)[C@@]1(O)[C@@H](OC(=O)c2cc[nH]c2)[C@@]2(O)[C@]3(C)C[C@@]4(O)O[C@@]5([C@H](O)[C@@H](C)CC[C@]35O)[C@@]2(O)[C@@]41C` [RYANODINE], the Drug metabolism entry with Musca domestica [8] and in the data set with Musca domestica [9] was “Active” each time.
As for `CCCCn1cccc1C(=O)O[C@H]1[C@@]2(O)[C@@]3(C)C[C@]4(O)O[C@@]5([C@H](O)[C@@H](C)CC[C@]35O)[C@@]2(O)[C@]4(C)[C@@]1(O)C(C)C` [N-BUTYLRYANODINE], the concentration for half-maximal inhibition (IC50) against Ryanodine receptor 1 [7] came to 860 nM.
With `CC(=O)O[C@@H]1[C@@H](C)CC[C@]2(O)[C@]3(C)C[C@]4(O)O[C@]12[C@]1(O)[C@@]3(O)[C@H](OC(=O)c2ccc[nH]2)[C@](O)(C(C)C)[C@@]14C` [10-ACETYLRYANODINE], the KD50 in the data set with Musca domestica [5] was 0.5 µg/g. Further, on Ryanodine receptor 1 [7], inhibition was half-maximal at 140 nM (IC50).
Regarding `CO[C@@]12C[C@@]3(C)[C@@]4(O)CC[C@H](C)[C@@H](O)[C@]4(O1)[C@]1(O)[C@@]3(OC)[C@H](OC(=O)c3cccn3C)[C@](O)(C(C)C)[C@]21C`, the KD50 in the data set on Musca domestica [5] was >20 µg/g. For the same molecule, the median lethal dose (LD50) at 24 h in data set [6] was > 20 mg/kg. Further, the IC50 against Ryanodine receptor 1 [7] worked out at 4500 nM.
Take `CC(C)[C@@]1(O)[C@@H](OC(=O)c2ccc[nH]2)[C@@]2(O)[C@@]3(C)C[C@]4(O)O[C@@]5([C@H](O)[C@H](C)CC[C@]35O)[C@@]2(O)[C@]14C` [EPIRYANODINE]: in data set [6], the 50% lethal dose (LD50) at 24 h was found to be 0.47 mg/kg.
